# Measured values: ChEMBL document CHEMBL4818983, “Structure-activity relationship and hypoglycemic activity of tricyclic matrines with advantage of treating diabetic nephropathy” (Eur J Med Chem, 2020)
# Tested on: HepG2
# Assay: Increase in glucose consumption in human HepG2 cells assessed as Gx/GDMSO ratio at 25 uM by glucose oxidase assay
# Format: functional
# How it was run: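 HepG2 glucose consumption screen. Test compounds at 25 μM, metformin at 5 mM. Activity expressed as ratio of glucose consumption to DMSO-treated cells (Gx/G_DMSO).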
row,SMILES,Ratio
1,O=C1C=CC[C@@H]2[C@H]3CCCN4CCC[C@@H](CN12)[C@@H]34 [SOPHOCARPINE],1.11
2,CNc1nnc(CCC[C@@H]2[C@H]3CCCN4CCC[C@@H](CN2S(=O)(=O)c2cccc(C(F)(F)F)c2)[C@@H]34)s1,0.86
3,CCCC[C@@H]1[C@H]2CCCN3CCC[C@@H](CN1C(=O)Nc1ccccc1C)[C@@H]23,1.3
4,CC[C@@H]1[C@H]2CCCN3CCC[C@@H](CN1S(=O)(=O)c1ccc(C(F)(F)F)cc1)[C@@H]23,1.32
5,CCNc1nnc(CCC[C@@H]2[C@H]3CCCN4CCC[C@@H](CN2S(=O)(=O)c2ccc(C)cc2)[C@@H]34)s1,0.79
6,CCCC[C@@H]1[C@H]2CCCN3CCC[C@H](CN1S(=O)(=O)c1cccc(C(F)(F)F)c1)[C@@H]23,1.2
7,O=C(O)CCC[C@@H]1[C@H]2CCCN3CCC[C@H](CN1S(=O)(=O)c1ccc(C(F)(F)F)cc1)[C@@H]23,0.99
8,Cc1ccc(S(=O)(=O)N2C[C@H]3CCCN4CCC[C@@H]([C@H]34)[C@H]2CCCCO)cc1,1.12
9,Nc1nnc(CCC[C@@H]2[C@H]3CCCN4CCC[C@@H](CN2S(=O)(=O)c2ccc(C(F)(F)F)cc2)[C@@H]34)o1,1.18
10,CCCC[C@@H]1[C@H]2CCCN3CCC[C@@H](CN1C(=O)Nc1c(C)cccc1C)[C@@H]23,1.14
11,O=C(O)CCC[C@@H]1[C@H]2CCCN3CCC[C@H](CN1S(=O)(=O)c1ccccc1C(F)(F)F)[C@@H]23,1.12
12,CCCC[C@@H]1[C@H]2CCCN3CCC[C@@H](CN1C(=O)Nc1cccc(C(F)(F)F)c1)[C@@H]23,1
13,CCCC[C@@H]1[C@H]2CCCN3CCC[C@H](CN1S(=O)(=O)c1ccccc1C(F)(F)F)[C@@H]23,1.26
14,Cc1ccc(S(=O)(=O)N2C[C@@H]3CCCN4CCC[C@@H]([C@H]34)[C@H]2CCCC(=O)O)cc1,0.87
15,CCCC[C@@H]1[C@H]2CCCN3CCC[C@@H](CN1C(=O)Nc1ccccc1C(F)(F)F)[C@@H]23,1.03
16,CCCC[C@@H]1[C@H]2CCCN3CCC[C@@H](CN1C(=O)Nc1ccc(C(F)(F)F)cc1)[C@@H]23,1.08
17,CCCC[C@@H]1[C@H]2CCCN3CCC[C@@H](CN1S(=O)(=O)c1ccc(C)cc1)[C@@H]23,1.03
18,CCCC[C@@H]1[C@H]2CCCN3CCC[C@@H](CN1C(=O)Nc1cccc(C)c1)[C@@H]23,1.32
19,CC(=O)Nc1nnc(CCC[C@@H]2[C@H]3CCCN4CCC[C@@H](CN2S(=O)(=O)c2cccc(C(F)(F)F)c2)[C@@H]34)s1,0.89
20,CCCC[C@@H]1[C@H]2CCCN3CCC[C@@H](CN1C(=O)Nc1ccc(OC(F)(F)F)cc1)[C@@H]23,1.07
21,O=S(=O)(c1ccccc1C(F)(F)F)N1C[C@H]2CCCN3CCC[C@@H]([C@H]23)[C@H]1CCCCO,1.24
22,O=S(=O)(c1cccc(C(F)(F)F)c1)N1C[C@H]2CCCN3CCC[C@@H]([C@H]23)[C@H]1CCCCO,1.25

row,SMILES,Ratio
1,Nc1nnc(CCC[C@@H]2[C@H]3CCCN4CCC[C@@H](CN2S(=O)(=O)c2cccc(C(F)(F)F)c2)[C@@H]34)o1,1.34
2,O=S(=O)(c1ccc(C(F)(F)F)cc1)N1C[C@@H]2CCCN3CCC[C@@H]([C@H]23)[C@H]1CCCCN=C=S,1.02
3,Cc1ccc(S(=O)(=O)N2C[C@@H]3CCCN4CCC[C@@H]([C@H]34)[C@H]2CCCCO)cc1,1.16
4,CCCC[C@@H]1[C@H]2CCCN3CCC[C@@H](CN1S(=O)(=O)c1ccccc1C(F)(F)F)[C@@H]23,1.01
5,O=S(=O)(c1ccc(C(F)(F)F)cc1)N1C[C@@H]2CCCN3CCC[C@@H]([C@H]23)[C@H]1CCCCO,1.04
6,O=S(=O)(c1ccc(C(F)(F)F)cc1)N1C[C@H]2CCCN3CCC[C@@H]([C@H]23)[C@H]1CCCCO,1.06
7,COC(=O)CCC[C@@H]1[C@H]2CCCN3CCC[C@H](CN1S(=O)(=O)c1ccc(C(F)(F)F)cc1)[C@@H]23,1.13
8,O=C1CCC[C@@H]2[C@H]3CCCN4CCC[C@@H](CN12)[C@@H]34 [MATRINE],1.26
9,COC(=O)CCC[C@@H]1[C@H]2CCCN3CCC[C@H](CN1S(=O)(=O)c1ccc(C)cc1)[C@@H]23,1.14
10,O=C(O)CCC[C@@H]1[C@H]2CCCN3CCC[C@@H](CN1S(=O)(=O)c1ccc(C(F)(F)F)cc1)[C@@H]23,1.03
11,CCCC[C@@H]1[C@H]2CCCN3CCC[C@H](CN1S(=O)(=O)c1ccc(C)cc1)[C@@H]23,1.07
12,COC(=O)CCC[C@@H]1[C@H]2CCCN3CCC[C@H](CN1S(=O)(=O)c1cccc(C(F)(F)F)c1)[C@@H]23,1.21
13,O=C(O)CCC[C@@H]1[C@H]2CCCN3CCC[C@H](CN1S(=O)(=O)c1cccc(C(F)(F)F)c1)[C@@H]23,1.16
14,O=C1CCC[C@@H]2[C@H]3CCCN4CCC[C@H](CN12)[C@@H]34 [SOPHORIDINE],1.22
15,CCCC[C@@H]1[C@H]2CCCN3CCC[C@@H](CN1C(=O)Nc1ccc(F)cc1)[C@@H]23,1.02
16,CCCC[C@@H]1[C@H]2CCCN3CCC[C@@H](CN1C(=O)Nc1ccc(C)cc1)[C@@H]23,1.04
17,Nc1nnc(CCC[C@@H]2[C@H]3CCCN4CCC[C@@H](CN2S(=O)(=O)c2cccc(C(F)(F)F)c2)[C@@H]34)s1,1.04
18,CCCC[C@@H]1[C@H]2CCCN3CCC[C@H](CN1S(=O)(=O)c1ccc(C(F)(F)F)cc1)[C@@H]23,1.17
19,CN(C)c1nnc(CCC[C@@H]2[C@H]3CCCN4CCC[C@@H](CN2S(=O)(=O)c2cccc(C(F)(F)F)c2)[C@@H]34)s1,0.97
20,O=C(O)C[C@@H]1[C@H]2CCCN3CCC[C@@H](CN1S(=O)(=O)c1cccc(C(F)(F)F)c1)[C@@H]23,1.06
21,CC[C@@H]1[C@H]2CCCN3CCC[C@@H](CN1S(=O)(=O)c1ccccc1C(F)(F)F)[C@@H]23,1.26
22,COC(=O)CCC[C@@H]1[C@H]2CCCN3CCC[C@H](CN1S(=O)(=O)c1ccccc1C(F)(F)F)[C@@H]23,1.23
